The list shows a part of the results. A number with no mark means an inactive call.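 Rule for the calls: active = fluorescence in ABCG2-expressing cells above the plate's control-well mean plus 3 SD (cut at about 15 in these data); inactive = the rest.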

A short description of the assay: compound autofluorescence in ABCG2-expressing IgMXP3 cells, confirmation, artefact control for ABC transporter inhibitor project, cell-based, 488/530 nm, flow cytometry (AID 1480). Particulars: compound autofluorescence 488/530 nm, at 6.6 µM, stronger effect = higher value. An outline of the steps: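 Material – ABCG2-expressing drug-resistant IgMXP3 cells · Detection – flow cytometry, FL1 green emission · Read-out – compound-well median cell fluorescence minus DMSO-well median fluorescence · Compound dosing – single dose, test compound at 6.6 µM final · Probe or stimulus – no JC-1 substrate · Timing – Cell–compound exposure 10 min, 25 °C, end-over-end rotation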
Background: In flow cytometry, cells or beads pass a laser one at a time.

For `COC(=O)COc1cc(C)cc2oc(=O)c3c(c12)CCCC3`, the fluorescence was 1.36.

The values are drawn from PubChem BioAssay AID1480 (NMMLSC, 2009).
